The structures appear in SMILES notation. The source made the active and inactive calls. The calls are words filed in the database; no cut-off is given here.

Common to all, as to format: cell-based
The target in test [1] is T1, Neuronal acetylcholine receptor subunit alpha-7 (Homo sapiens, UniProt P36544). Kind of test: Positive allosteric modulation activity at human alpha7 nAChR expressed in Xenopus laevis oocytes assessed as increase in acetylcholine-induced channel current at 10 uM at -90 mV holding potential preincubated for 2 mins followed by co-application with acetylcholine for 10 secs by two-electrode voltage clamp method relative to control. The gist of the method:
(§1)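 Human α7 nAChR expressed in Xenopus laevis oocytes and recorded by two-electrode voltage clamp. Each compound was tested at 10 μM with 100 μM ACh. Data come from 2–5 individual oocytes.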
(In general: Two-electrode voltage clamp is typically applied to oocytes expressing channels or transporters.)

Test [2] deals with T1, Neuronal acetylcholine receptor subunit alpha-7. The experiment in a line: Agonist activity at human alpha7 nAChR expressed in Xenopus laevis oocytes assessed as increase in channel current at -90 mV holding potential by two-electrode voltage clamp method.
Test [3] has the same target. The experiment in a line: Positive allosteric modulation activity at human alpha7 nAChR expressed in Xenopus laevis oocytes assessed as increase in acetylcholine-induced channel current at -90 mV holding potential preincubated for 2 mins followed by co-application with acetylcholine for 10 secs by two-electrode voltage clamp method. The gist of the method: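 Human α7 nAChR was recorded in Xenopus oocytes by two-electrode voltage clamp, with 100 μM ACh as agonist. EC50 is the compound concentration giving half of the maximum activation effect. Data come from 2–5 individual oocytes.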

The target is the same in test [4]. Kind of test: Positive allosteric modulation activity at alpha7 nAChR (unknown origin) expressed in Xenopus laevis oocytes assessed as increase in acetylcholine-induced channel current at 10 uM at -90 mV holding potential by two-electrode voltage clamp method relative control. The gist of the method: as §1
Test [5] addresses T2, 5-hydroxytryptamine receptor 3A (Homo sapiens) (UniProt P46098).
T2 sequence (whole entry): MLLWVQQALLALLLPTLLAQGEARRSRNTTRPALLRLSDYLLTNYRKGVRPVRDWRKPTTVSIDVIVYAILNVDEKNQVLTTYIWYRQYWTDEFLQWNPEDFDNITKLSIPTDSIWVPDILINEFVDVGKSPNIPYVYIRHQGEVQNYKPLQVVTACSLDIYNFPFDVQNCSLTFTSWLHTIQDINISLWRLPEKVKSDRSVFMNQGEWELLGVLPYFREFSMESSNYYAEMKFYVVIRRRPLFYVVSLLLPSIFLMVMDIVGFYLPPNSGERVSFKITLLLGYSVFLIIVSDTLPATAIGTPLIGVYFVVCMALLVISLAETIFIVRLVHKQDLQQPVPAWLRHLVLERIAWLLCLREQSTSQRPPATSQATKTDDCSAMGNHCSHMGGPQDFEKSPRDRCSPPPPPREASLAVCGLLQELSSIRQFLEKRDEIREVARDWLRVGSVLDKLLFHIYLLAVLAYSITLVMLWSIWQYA
The experiment in a line: Positive allosteric modulation activity at human 5-HT3A receptor expressed in Xenopus laevis oocytes assessed as increase in acetylcholine-induced channel current at 10 uM at -90 mV holding potential preincubated for 2 mins followed by co-application with acetylcholine for 10 secs by two-electrode voltage clamp method relative to control.

Test [6] addresses T1, Neuronal acetylcholine receptor subunit alpha-7. Kind of test: Positive allosteric modulation activity at human alpha7 nAChR expressed in Xenopus laevis oocytes assessed as increase in acetylcholine-induced channel current by measuring maximum efficacy of acetylcholine at 10 uM at -90 mV holding potential preincubated for 2 mins followed by co-application with acetylcholine for 10 secs by two-electrode voltage clamp method relative to control. In outline:
(§2)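 ACh concentration-response on α7-expressing Xenopus oocytes, run without compound or after 2 min preincubation with 10 μM compound. Peak currents were normalised to the current evoked by 100 μM ACh alone. Curves were fitted for Emax, ACh EC50 and Hill coefficient, n = 4 per point.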

Test [7] has the same target. Kind of test: Positive allosteric modulation activity at human alpha7 nAChR expressed in Xenopus laevis oocytes assessed as increase in acetylcholine-induced channel current at 0.1 uM to 30 uM at -90 mV holding potential preincubated for 2 mins followed by co-application with acetylcholine for 10 secs by two-electrode voltage clamp method relative to control. In outline: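 A control current to 100 μM ACh alone was recorded first. Oocytes expressing α7 nAChR were then preincubated 2 min with compound at 0.1–30 μM, followed by co-application with 100 μM ACh for 10 s. Peak currents were normalised to the 100 μM ACh-alone amplitude. Data were fitted for EC50, Emax and Hill coefficient, n = 4 per point.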

The target of test [8] is Neuronal acetylcholine receptor; alpha3/beta4 (Rattus norvegicus) (UniProt P04757+P12392). Kind of test: Positive allosteric modulation activity at rat alpha3beta4 nAChR expressed in Xenopus laevis oocytes assessed as increase in acetylcholine-induced channel current at 10 uM at -90 mV holding potential preincubated for 2 mins followed by co-application with acetylcholine for 10 secs by two-electrode voltage clamp method relative to control.

In test [9] the target is T1, Neuronal acetylcholine receptor subunit alpha-7. The experiment in a line: Induction of desensitization of human alpha7 nAChR expressed in Xenopus laevis oocytes assessed as acetylcholine-induced channel desensitization time constant at 10 uM at -90 mV holding potential by two-electrode voltage clamp method (reference value: 6.37 +/- 2.56).
The target of test [10] is Neuronal acetylcholine receptor; alpha4/beta2 (Rattus norvegicus) (UniProt P09483+P12390). Kind of test: Positive allosteric modulation activity at rat alpha4beta2 nAChR expressed in Xenopus laevis oocytes assessed as increase in acetylcholine-induced channel current at 10 uM at -90 mV holding potential preincubated for 2 mins followed by co-application with acetylcholine for 10 secs by two-electrode voltage clamp method relative to control.

The target of test [11] is T1, Neuronal acetylcholine receptor subunit alpha-7. Kind of test: Positive allosteric modulation activity at human alpha7 nAChR expressed in Xenopus laevis oocytes assessed as increase in acetylcholine-induced channel current by measuring maximum efficacy of acetylcholine at 10 uM at -90 mV holding potential preincubated for 2 mins followed by co-application with acetylcholine for 10 secs by two-electrode voltage clamp method (reference value: 339%). In outline:
as §2

T1 sequence (P36544 whole entry): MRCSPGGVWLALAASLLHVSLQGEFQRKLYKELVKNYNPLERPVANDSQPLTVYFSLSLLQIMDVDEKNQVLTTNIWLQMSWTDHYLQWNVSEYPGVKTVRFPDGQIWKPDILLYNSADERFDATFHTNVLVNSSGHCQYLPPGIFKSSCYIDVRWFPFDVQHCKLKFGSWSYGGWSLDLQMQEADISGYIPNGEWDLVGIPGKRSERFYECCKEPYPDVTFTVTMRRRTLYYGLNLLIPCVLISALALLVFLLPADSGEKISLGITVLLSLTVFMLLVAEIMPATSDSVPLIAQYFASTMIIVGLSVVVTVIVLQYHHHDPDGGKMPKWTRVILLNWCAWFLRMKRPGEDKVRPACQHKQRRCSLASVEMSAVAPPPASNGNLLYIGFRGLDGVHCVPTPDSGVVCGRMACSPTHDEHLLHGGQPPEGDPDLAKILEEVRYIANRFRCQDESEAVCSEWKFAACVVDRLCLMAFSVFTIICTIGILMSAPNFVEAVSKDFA

Take `Cc1ccc(-c2cnc(N)c(C(=O)Nc3c(C)cccc3Cl)c2)cc1`: in test [1], the maximum response (Emax) turned out to be 539%. Besides, the outcome in test [2] was inactive. In addition, the 50% effective concentration (EC50) in test [3] was determined as 3.19 µM.

`Cc1cccc(Cl)c1NC(=O)c1cc(-c2ccccc2F)cnc1N`: the maximum response (Emax) in test [1] is 119%. Besides, the result in test [2] was inactive.

On to `COc1ccc(-c2ccc3ncn(-c4c(C)cccc4Cl)c(=O)c3c2)cc1`, for which the maximal effect (Emax) in test [4] worked out at 65%.

Take `Cc1cccc(Cl)c1NC(=O)c1cc(-c2ccc(F)c(Cl)c2)cnc1N`: the maximum response (Emax) in test [1] was 495%. Also, in test [2], the outcome was inactive. Besides, in test [3], the EC50 turned out to be 5.49 µM.

In the case of `COc1ccccc1-c1cnc(N)c(C(=O)Nc2c(C)cccc2Cl)c1`, the Emax in [1] is 1010%. Moreover, in test [2], the outcome was inactive. For the same compound, the concentration for a half-maximal effect (EC50) in test [3] stood at 4.32 µM.

Take `Cc1cccc(Cl)c1NC(=O)c1cncc(-c2ccc(Cl)cc2)c1`: the Emax in test [1] worked out at 150%. Moreover, the result in [2] was inactive.

For `COc1ccc(-c2cnc(N)c(C(=O)Nc3c(C)cccc3Cl)c2)cc1`, in [1], the Emax came out at 531%. The result in [2] was inactive. Further, the concentration giving a half-maximal response (EC50) in [3] is 8.5 µM.

Regarding `Cc1ccc(-c2cncc(C(=O)Nc3c(C)cccc3Cl)c2)cc1`, in test [1], the Emax is 603%. Besides, the result in [2] was inactive. In [3], the concentration giving a half-maximal response (EC50) was determined as 1.97 µM.

On to `Cc1ccc(-c2cnc(N)c(C(=O)Nc3c(C)cccc3Cl)c2)c(F)c1`, for which the Emax in test [1] came out at 372%. Besides, the result in test [2] was inactive.

`Cc1cccc(Cl)c1NC(=O)c1cncc(-c2ccc(F)cc2)c1`: the Emax in test [1] was 248%. The outcome in test [2] was inactive.

With `Cc1cccc(Cl)c1NC(=O)c1cc(-c2ccoc2)cnc1N`, the Emax in [1] was found to be 111%. Moreover, the outcome in [2] was inactive.

As to `Cc1cccc(Cl)c1NC(=O)c1cc(-c2ccc(Cl)cc2)cnc1N`, the maximal response (Emax) in [1] was determined as 278%. Moreover, in test [2], the outcome was inactive.

As to `Cc1cccc(Cl)c1NC(=O)c1cc(-c2ccc([N+](=O)[O-])cc2)cnc1N`, the Emax in test [1] amounted to 135%. For the same compound, the result in [2] was inactive.

Consider `Cc1ccc(-c2cnc(N)c(C(=O)Nc3c(C)cccc3Cl)c2)cc1F`, for which the Emax in [1] was 609%. Also, in test [2], the outcome was inactive. In addition, the EC50 in test [3] amounted to 3.31 µM.

As to `Cc1cc(F)ccc1-c1cnc(N)c(C(=O)Nc2c(C)cccc2Cl)c1`, in [1], the Emax turned out to be 225%. For the same compound, in test [2], the result was inactive.

With `COc1cccc(-c2cnc(N)c(C(=O)Nc3c(C)cccc3Cl)c2)c1`, the maximum response (Emax) in [1] is 212%. In test [2], the result was inactive.

As to `Cc1cccc(Cl)c1NC(=O)c1cc(-c2ccc(F)cc2Cl)cnc1N`, the maximum response (Emax) in test [1] was 186%. In test [2], the outcome was inactive.

For the compound `Cc1cccc(Cl)c1NC(=O)c1cc(-c2cccc(F)c2)cnc1N`, the Emax in test [1] turned out to be 86%. For the same compound, the outcome in [2] was inactive.

Take `Cc1cccc(Cl)c1NC(=O)c1cc(-c2ccsc2)cnc1N`: the maximal response (Emax) in [1] is 153%. Further, the result in test [2] was inactive.

`Cc1cccc(Cl)c1-n1cnc2ccc(-c3ccc(F)cc3)cc2c1=O`: the Emax in test [4] was 76%.

Turning to `Cc1ccc(Nc2nc3ncn(-c4c(C)cccc4Cl)c(=O)c3s2)cc1`, the Emax in test [4] was found to be 1620%.

Turning to `Cc1cccc(Cl)c1NC(=O)c1cc(-c2cccnc2)cnc1N`, the Emax in test [1] was determined as 138%. The result in test [2] was inactive.

On to `Cc1cccc(Cl)c1NC(=O)c1cc(-c2ccc(F)cc2)ccc1N`, for which the maximal effect (Emax) in [1] came out at 136%. For the same compound, the outcome in test [2] was inactive.

With `CCc1ccc(-c2cnc(N)c(C(=O)Nc3c(C)cccc3Cl)c2)cc1`, the maximum response (Emax) in test [1] is 455%. For the same compound, the outcome in test [2] was inactive. In [3], the 50% effective concentration (EC50) is 1.35 µM.

Regarding `Cc1cccc(Cl)c1NC(=O)c1cc(-c2ccc(Cl)c(F)c2)cnc1N`, the maximal response (Emax) in [1] is 229%. Moreover, the outcome in [2] was inactive.

Take `Cc1cccc(Cl)c1-n1cnc2nc(SCc3ccccc3)sc2c1=O`: the Emax in test [4] was found to be 1630%.

On to `Cc1cccc(Cl)c1NC(=O)c1cc(-c2ccccc2)cnc1N`, for which the maximal response (Emax) in [1] was 273%. Moreover, the outcome in test [2] was inactive.

For `Cc1cccc(Cl)c1NC(=O)c1cc(-c2ccc(OC(F)(F)F)cc2)cnc1N`, the Emax in test [1] came out at 153%. Besides, in test [2], the result was inactive.

On to `Cc1cc(-c2cnc(N)c(C(=O)Nc3ccccc3C)c2)ccc1F`, for which the Emax in [1] worked out at 156%. The outcome in test [2] was inactive.

Regarding `Cc1cc(-c2cnc(N)c(C(=O)Nc3c(C)cccc3Cl)c2)ccc1F`, the Emax in test [5] came out at 94%; in [8] it was 78%; in test [1] it was 1470%; in test [10], 72%; in test [11] it was 2170%. Also, in test [6], the fold change (FC) turned out to be 7. Besides, the Activity entry in test [7] is “Dose-dependent effect”. The K in test [9] was 3.49. Moreover, the result in [2] was inactive. Also, the EC50 in [3] was 3.34 µM.

For the compound `CSc1ccc(-c2cnc(N)c(C(=O)Nc3c(C)cccc3Cl)c2)cc1`, the Emax in [1] stood at 774%. Besides, the result in test [2] was inactive. For the same compound, the EC50 in test [3] is 4.96 µM.

On to `Cc1cccc(Cl)c1NC(=O)c1cc(-c2ccc(C(F)(F)F)cc2)cnc1N`, for which the maximum response (Emax) in [1] is 164%. For the same compound, the outcome in test [2] was inactive.

`Cc1cccc(Cl)c1NC(=O)c1cc(-c2ccc(F)cc2)cnc1N`: the Emax in test [1] is 604%. The outcome in test [2] was inactive. The EC50 in test [3] stood at 4.57 µM.

For `Cc1cc(-c2cnc(N)c(C(=O)Nc3ccccc3)c2)ccc1F`, the Emax in test [1] amounted to 94%. Also, in [2], the result was inactive.

On to `Cc1cccc(Cl)c1NC(=O)c1cc(-c2ccc(O)cc2)cnc1N`, for which, in test [1], the maximum response (Emax) worked out at 257%. For the same compound, in test [2], the outcome was inactive.

For the compound `CC(=O)Nc1ccc(-c2cnc(N)c(C(=O)Nc3c(C)cccc3Cl)c2)cc1`, the Emax in [1] came to 109%. Besides, the result in [2] was inactive.

Usually Emax stands for the size of the effect at its maximum, as opposed to the concentration needed. What is called EC50 is the concentration that produces a half-maximal response.

Source of the values: ChEMBL document CHEMBL4387746, “Chemical conversion of nicotinamide into type I positive allosteric modulator of α7 nAChRs” (Bioorg Med Chem Lett, 2019).
